Results as given in ChEMBL document CHEMBL1153547, “Rifampin inhibits prostaglandin E2 production and arachidonic acid release in human alveolar epithelial cells” (Antimicrob Agents Chemother, 2007).
Calls of active or inactive are those of the source. The calls are words filed in the database; no cut-off is given here.

Legend:
A549 [1] = experiment: Cytotoxicity against human A549 cells assessed as cell viability by neutral red uptake assay; format: cell-based
Method in brief: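 A549 cells in 96-well plates, after treatment, given neutral red at 0.05% final in fresh medium for 1 h. Cells washed with cold PBS containing Ca2+ and Mg2+, then dye extracted with Sorenson's citrate buffer-ethanol. Absorbance read at 540 nm. Viability taken as the absorbance ratio of treated to untreated cells.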

A549 [2] = experiment: Immunomodulatory effect in human A549 cells assessed as reduction in basal release of [3H]arachidonic acid at 50 ug/ml up to 19 hrs by liquid scintillation counting; format: functional; design: scale not given: the % may be the effect or the level left
Method in brief: (§1)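 A549 cells prelabeled 4 h with [3H]AA at 0.5 µCi/ml, washed, then kept in serum-free medium with 1 mg/ml BSA, alone or with rifampin, with sampling at set times. Supernatant radioactivity counted by liquid scintillation and given as % of incorporated label. Incorporation estimated by subtracting supernatant counts after labeling from the radioactivity added. Two independent experiments, n = 5 per group.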

A549 [3] = experiment: Immunomodulatory effect in human A549 cells assessed as reduction in IL-1-beta-induced PGE2 formation at 25 ug/ml after 48 hrs by enzyme immunoassay; format: functional; design: scale not given: the % may be the effect or the level left
Method in brief: (§2)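 A549 cells seeded at 1.5 x 10^5/well and grown 24 h, then held overnight in serum- and antibiotic-free medium. Cells exposed to IL-1ß (1 ng/ml) with or without rifampin (10 to 100 µg/ml) in fresh medium for 48 h, with DMSO vehicle at most 0.1%. Cleared supernatants stored at –70°C. PGE2 measured by enzyme immunoassay, triplicate wells.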

A549 [4] = experiment: Immunomodulatory effect in human A549 cells assessed as reduction in IL-1-beta-induced PGE2 formation at 50 ug/ml after 48 hrs by enzyme immunoassay; format: functional; design: scale not given: the % may be the effect or the level left; method in brief: as §2
A549 [5] = experiment: Immunomodulatory effect in human A549 cells assessed as inhibition of Ca2+ ionophore A23187 stimulated-[3H]arachidonic acid release measured after 4 hrs of A23187 challenge by liquid scintillation counting; format: functional
[6] = Drug level in serum at 600 mg; format: ADME, cell-free
A549 [7] = experiment: Immunomodulatory effect in human A549 cells assessed as inhibition of Ca2+ ionophore A23187 stimulated-[3H]arachidonic acid release measured after 2 hrs of A23187 challenge by liquid scintillation counting; format: functional
A549 [8] = experiment: Immunomodulatory effect in human A549 cells assessed as reduction in IL-1-beta-induced [3H]arachidonic acid release at 50 ug/ml measured after 2 hrs of IL1-beta challenge by liquid scintillation counting; format: functional; design: scale not given: the % may be the effect or the level left
Method in brief: (§3)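 A549 cells (2 x 10^6 per 3-cm plate), grown 24 h, labeled 4 h with [3H]AA at 0.5 µCi/ml in serum-free medium, then washed five times. Incubated in serum-free medium with 1 mg/ml BSA plus IL-1ß (1 ng/ml) ± rifampin, or rifampin alone, or medium alone, for 4 h unless another time is stated. Supernatant counted by liquid scintillation. Release given as % of incorporated label. Inhibition = 100 x [(IL-1ß – medium) – (IL-1ß+rif – rif alone)]/(IL-1ß – medium).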

A549 [9] = experiment: Immunomodulatory effect in human A549 cells assessed as reduction in basal release of [3H]arachidonic acid at 50 ug/ml up to 2 hrs by liquid scintillation counting; format: functional; design: scale not given: the % may be the effect or the level left; method in brief: as §1
A549 [10] = experiment: Immunomodulatory effect in human A549 cells assessed as reduction in IL-1-beta-induced [3H]arachidonic acid release measured after 4 hrs of IL1-beta challenge by liquid scintillation counting; format: functional, cell-based; method in brief: as §3
A549 [11] = experiment: Immunomodulatory effect in human A549 cells assessed as reduction in IL-1-beta-induced [3H]arachidonic acid release at 50 ug/ml measured after 6 hrs of IL1-beta challenge by liquid scintillation counting; format: functional; design: scale not given: the % may be the effect or the level left; method in brief: as §3
A549 [12] = experiment: Immunomodulatory effect in human A549 cells assessed as inhibition of Ca2+ ionophore A23187 stimulated-[3H]arachidonic acid release measured after 45 mins of A23187 challenge by liquid scintillation counting; format: functional, cell-based
A549 [13] = experiment: Inhibition of IL-1-beta-induced COX2 expression in human A549 cells at 50 ug/ml measured after 24 hrs of IL1-beta challenge by Western blot analysis; format: functional, cell-based
Method in brief: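 A549 cells (2 x 10^6 per 3-cm dish) grown 24 h, then 24 h in serum- and antibiotic-free medium. Treated with IL-1ß (1 ng/ml) ± rifampin (50 µg/ml) for 24 h, then lysed in SDS buffer and denatured at 95°C. Blocked in 5% milk/TBST, then rabbit anti-COX-2 (1:1,000) overnight at 4°C. HRP secondary used and detected by ECL, with β-actin as comparator and densitometry.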

A549 [14] = experiment: Immunomodulatory effect in human A549 cells assessed as reduction in IL-1-beta-induced [3H]arachidonic acid release at 10 to 100 ug/ml measured after 4 hrs of IL1-beta challenge by liquid scintillation counting; format: functional, cell-based; method in brief: as §3
A549 [15] = experiment: Immunomodulatory effect in human A549 cells assessed as reduction in IL-1-beta-induced [3H]arachidonic acid release at 50 ug/ml measured after 19 hrs of IL1-beta challenge by liquid scintillation counting; format: functional; design: scale not given: the % may be the effect or the level left; method in brief: as §3
A549 [16] = experiment: Immunomodulatory effect in human A549 cells assessed as reduction in spontaneous release of [3H]arachidonic acid by liquid scintillation counting; format: functional, cell-based; method in brief: as §1
A549 [17] = experiment: Immunomodulatory effect in human A549 cells assessed as reduction in IL-1-beta-induced PGE2 formation at 100 ug/ml after 48 hrs by enzyme immunoassay; format: functional, cell-based; method in brief: as §2

With CO[C@H]1/C=C/O[C@@]2(C)Oc3c(C)c(O)c4c(O)c(c(/C=N/N5CCN(C)CC5)c(O)c4c3C2=O)NC(=O)/C(C)=C\C=C\[C@H](C)[C@H](O)[C@@H](C)[C@@H](O)[C@@H](C)[C@H](OC(C)=O)[C@@H]1C [RIFAMPIN] the Activity (A549 [1]) was “Non-toxic”, the Activity (A549 [2]) was 34% and the Activity (A549 [3]) was 45%. The Activity (A549 [4]) was 59%, the “inhibition (INH)” value (A549 [5]) was 8.3% and the Drug uptake [6] was 10 µg/mL. For the same molecule, the “inhibition (INH)” value (A549 [7]) was 5.5%, the Activity (A549 [8]) was 53% and the Activity (A549 [9]) was 47%. The Activity (A549 [10]) was “Dose-dependent effect”, the Activity (A549 [11]) was 79% and the inhibition (A549 [12]) was “inactive”. The inhibition (A549 [13]) was “inactive”, the Activity (A549 [14]) was “Active” and the Activity (A549 [15]) was 95%. The Activity (A549 [16]) was “Dose-dependent effect” and the Activity (A549 [17]) was “Dose-dependent effect”.
